One series deals with Mus musculus. In words: Analgesic activity in Albino mouse assessed as inhibition of acetic acid-induced writhing at 300 umol/kg, po administered 1 hr before acetic acid challenge and measured 10 mins after acetic acid challenge. The class given is functional. In outline:
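Mice of both sexes (18–23 g) dosed orally as a suspension in 5% Arabic gum in saline; vehicle controls got an equal volume. Acetic acid 0.6% (0.1 mL/10 g) given i.p. 1 h later. Constrictions per animal counted for 20 min, starting 10 min after the injection. Value is % inhibition of constrictions versus vehicle group, mean ± SEM, N = 8–10.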

Series [1] concerns Rattus norvegicus. The series can be described thus: Antiinflammatory activity in Albino rat assessed as inhibition of carrageenan-induced paw edema at 300 umol/kg, po administered 1 hr before carrageenan challenge and measured 3 hrs after carrageenan challenge.
Series [2] deals with Rattus norvegicus. In words: Gastrointestinal toxicity in Albino rat assessed ulcer index at 300 umol/kg, po. To be noted: in vivo.
Series [3] in a line: Ratio of IC50 for COX1 to IC50 for COX2.

The structures appear in SMILES notation.

By inhibition in vivo is commonly meant the percentage by which the read-out fell short of the control.

In the case of `CCCNC(=O)CC1=C(C)/C(=C/c2ccc(S(C)(=O)=O)cc2)c2ccc(F)cc21`, the inhibition in vivo at 300 µmol/kg in the series with Mus musculus worked out at 39%; in the series with Rattus norvegicus [1] it was 20%. In the series on Rattus norvegicus [2], this compound displayed a UI of 1.4.

For the compound `CCN(CC)C(=O)CC1=C(C)/C(=C/c2ccc(S(C)(=O)=O)cc2)c2ccc(F)cc21`, the inhibition in vivo at 300 µmol/kg in the series on Mus musculus turned out to be 14%; in the series with Rattus norvegicus [1] it was 27%. The compound further gave a UI in the series on Rattus norvegicus [2] of 1.

In the case of `CC1=C(CC(=O)O)c2cc(F)ccc2/C1=C\c1ccc(S(C)(=O)=O)cc1` [EXISULIND], the inhibition in vivo at 300 µmol/kg with Mus musculus was found to be 34%; in the series on Rattus norvegicus [1], 48%.

On to `CNC(=O)CC1=C(C)/C(=C/c2ccc(S(C)(=O)=O)cc2)c2ccc(F)cc21`, for which the inhibition in vivo at 300 µmol/kg was found to be 43% in the series on Mus musculus and 35% in the series on Rattus norvegicus [1]. The UI with Rattus norvegicus [2] stood at 0.

Take `Cc1ccc(-c2cc(C(F)(F)F)nn2-c2ccc(S(N)(=O)=O)cc2)cc1` [CELECOXIB]: the inhibition in vivo at 300 µmol/kg is 56% with Mus musculus and 35% in the series on Rattus norvegicus [1].

For `CCNC(=O)CC1=C(C)/C(=C/c2ccc(S(C)(=O)=O)cc2)c2ccc(F)cc21`, the results for the inhibition in vivo at 300 µmol/kg in the series on Mus musculus and in the series with Rattus norvegicus [1] were 59% and 27%, respectively. For the same compound, the UI in the series on Rattus norvegicus [2] was 0.

As for `CC1=C(CC(=O)Nc2ccccc2)c2cc(F)ccc2/C1=C\c1ccc(S(C)(=O)=O)cc1`, the inhibition in vivo at 300 µmol/kg in the series on Mus musculus was 19%; with Rattus norvegicus [1], 12%. In the series with Rattus norvegicus [2], this compound registered a UI of 0.

Regarding `CC1=C(CC(=O)N2CCSCC2)c2cc(F)ccc2/C1=C\c1ccc(S(C)(=O)=O)cc1`, the inhibition in vivo at 300 µmol/kg was found to be 48% with Mus musculus and 11% with Rattus norvegicus [1]. This compound also yielded a UI in the series on Rattus norvegicus [2] of 4.

Consider `CC1=C(CC(=O)N2CCOCC2)c2cc(F)ccc2/C1=C\c1ccc(S(C)(=O)=O)cc1`, for which the values for the inhibition in vivo at 300 µmol/kg with Mus musculus and in the series with Rattus norvegicus [1] were 22% and 4%, respectively. Moreover, the UI in the series on Rattus norvegicus [2] is given as 0.

Regarding `CCCCNC(=O)CC1=C(C)/C(=C/c2ccc(S(C)(=O)=O)cc2)c2ccc(F)cc21`, the inhibition in vivo at 300 µmol/kg in the series on Mus musculus was 35%; in the series with Rattus norvegicus [1], 7%. Further, in the series with Rattus norvegicus [2], the UI is reported as 2.

For `COc1ccc2c(c1)c(CC(=O)Nc1cccnc1)c(C)n2C(=O)c1ccc(Cl)cc1`, the Ratio IC50 in series [3] was 1300.

Take `CC1=C(CC(=O)N2CCCCC2)c2cc(F)ccc2/C1=C\c1ccc(S(C)(=O)=O)cc1`: the inhibition in vivo at 300 µmol/kg amounted to 36% with Mus musculus and 19% with Rattus norvegicus [1]. The compound also came in with a UI in the series on Rattus norvegicus [2] of 0.

In the case of `Cc1ccc(Cl)c(Nc2ccccc2C(=O)NOCc2ccc([N+](=O)[O-])cc2)c1Cl`, the Ratio IC50 in series [3] worked out at 273.

As for `Cc1ccc(Cl)c(Nc2ccccc2C(=O)NCCOc2ccccc2)c1Cl`, the Ratio IC50 in series [3] was determined as 440.

Consider `CC1=C(CC(=O)O)c2cc(F)ccc2/C1=C\c1ccc([S+](C)[O-])cc1` (configuration not stated), for which the inhibition in vivo at 300 µmol/kg stood at 49% in the series on Mus musculus and 67% in the series on Rattus norvegicus [1].

For the compound `CNC(=O)CC1=C(C)/C(=C/c2ccc([S+](C)[O-])cc2)c2ccc(F)cc21` (configuration not stated), the inhibition in vivo at 300 µmol/kg in the series on Mus musculus was 6%.

In the case of `Cc1ccc(Cl)c(Nc2ccccc2C(=O)O)c1Cl`, the Ratio IC50 in series [3] was 0.72.

Take `Cc1ccc(Cl)c(Nc2ccccc2C(=O)NCCCCl)c1Cl`: the Ratio IC50 in series [3] came to 40.

Turning to `COC(=O)CC1=C(C)/C(=C/c2ccc(S(C)(=O)=O)cc2)c2ccc(F)cc21`, the values for the inhibition in vivo at 300 µmol/kg in the series on Mus musculus and in the series on Rattus norvegicus [1] were 21% and 15%, respectively. In addition, in the series with Rattus norvegicus [2], the UI is 0.

The record behind these values is ChEMBL document CHEMBL1158382 (Eur J Med Chem, 2009).
